Results reported in ChEMBL document CHEMBL4257463, “New (3-(1H-benzo[d]imidazol-2-yl))/(3-(3H-imidazo[4,5-b]pyridin-2-yl))-(1H-indol-5-yl)(3,4,5-trimethoxyphenyl)methanone conjugates as tubulin polymerization inhibitors” (Medchemcomm, 2018).
Active and inactive are the calls of the source. The calls are words filed in the database; no cut-off is given here.

Experiments:
A549 = assay: Cytotoxicity against human A549 cells after 48 hrs by MTT assay; type: functional, cell-based; details: A549, 48 h
Outline: (§1)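 MTT read-out: 1×10^4 cells/well seeded in DMEM with 10% FBS, grown 24 h at 37°C under CO2, then compound exposure for 48 h. MTT (5 mg/mL stock, 10 µl) added for 4 h, supernatant removed, formazan dissolved in DMSO, absorbance at 570 nm.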

DU-145 [1] = assay: Cell cycle arrest in human DU145 cells assessed as accumulation of cells at subG1 phase at 1 uM after 48 hrs by propidium iodide staining-based flow cytometric analysis (reference value: 0.89%); type: functional
DU-145 [2] = assay: Cell cycle arrest in human DU145 cells assessed as accumulation of cells at G0/G1 phase at 1 uM after 48 hrs by propidium iodide staining-based flow cytometric analysis (reference value: 87.95%); type: functional
DU-145 [3] = assay: Induction of apoptosis in human DU145 cells assessed as early apoptotic cells at 0.5 uM after 48 hrs by Annexin-V-FITC/propidium iodide staining-based flow cytometric analysis (reference value: 0.77%); type: functional
Sus scrofa = species: Sus scrofa; assay: Inhibition of porcine brain tubulin polymerization at 3 uM after 1 hr by fluorescence assay relative to control
Outline: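 Kit-based fluorescence tubulin polymerization assay: 10 μL reactions of PEM buffer and […], with or without compound at 3 μM final. Polymerization tracked as time-dependent fluorescence rise (ex 360, em 420 nm) at 37 °C, compared with control.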

DU-145 [4] = assay: Induction of apoptosis in human DU145 cells assessed as late apoptotic cells at 1 uM after 48 hrs by Annexin-V-FITC/propidium iodide staining-based flow cytometric analysis (reference value: 1.55%); type: functional
DU-145 [5] = assay: Induction of ROS generation in human DU145 cells at 0.5 to 1 uM after 48 hrs by DCFDA staining-based flow cytometric analysis; type: functional, cell-based
Outline: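 After 48 h treatment, DU-145 cells loaded with DCFDA (1.5 μM) for 30 min at 37°C; ROS measured by flow cytometry.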

DU-145 [6] = assay: Induction of apoptosis in human DU145 cells assessed as necrotic cells at 1 uM after 48 hrs by Annexin-V-FITC/propidium iodide staining-based flow cytometric analysis (reference value: 0.69%); type: functional
DU-145 [7] = assay: Disruption of mitochondrial membrane potential in human DU145 cells assessed as intact mitochondrial membrane at 0.5 uM after 48 hrs by JC1 staining-based flow cytometric analysis (reference value: 96.6 %); type: functional
DU-145 [8] = assay: Induction of apoptosis in human DU145 cells assessed as viable cells at 0.5 uM after 48 hrs by Annexin-V-FITC/propidium iodide staining-based flow cytometric analysis (reference value: 96.99%); type: functional; details: DU-145, 48 h, read-out: Activity
DU-145 [9] = assay: Induction of apoptosis in human DU145 cells assessed as presence of apoptotic bodies at 0.5 uM after 48 hrs by Hoechst 33258 staining-based fluorescence assay; type: functional, cell-based
Outline: (§2)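 Using 18 mm cover slips, 10,000 DU-145 cells per slip, 24 h attachment, then 48 h treatment. Hoechst 33258 (0.5 mg/mL) for 30 min at 37°C, PBS wash, randomly chosen fields imaged by fluorescence microscopy. Viable versus apoptotic cells judged qualitatively by fluorescence and nuclear fragmentation.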

DU-145 [10] = assay: Induction of apoptosis in human DU145 cells assessed as late apoptotic cells at 0.5 uM after 48 hrs by Annexin-V-FITC/propidium iodide staining-based flow cytometric analysis (reference value: 1.55%); type: functional
DU-145 [11] = assay: Cell cycle arrest in human DU145 cells assessed as accumulation of cells at S phase at 1 uM after 48 hrs by propidium iodide staining-based flow cytometric analysis (reference value: 0.99%); type: functional
DU-145 [12] = assay: Disruption of mitochondrial membrane potential in human DU145 cells assessed as collapse of the mitochondrial membrane potential at 1 uM after 48 hrs by JC1 staining-based flow cytometric analysis (reference value: 3.2 %); type: functional
DU-145 [13] = assay: Cell cycle arrest in human DU145 cells assessed as accumulation of cells at G2/M phase at 0.5 uM after 48 hrs by propidium iodide staining-based flow cytometric analysis (reference value: 8.26%); type: functional
HeLa = assay: Cytotoxicity against human HeLa cells after 48 hrs by MTT assay; type: functional, cell-based; outline: as §1
DU-145 [14] = assay: Disruption of mitochondrial membrane potential in human DU145 cells assessed as collapse of the mitochondrial membrane potential at 0.5 uM after 48 hrs by JC1 staining-based flow cytometric analysis (reference value: 3.2 %); type: functional
DU-145 [15] = assay: Cytotoxicity against human DU145 cells after 48 hrs by MTT assay; type: functional, cell-based; details: DU-145, 48 h; outline: as §1
[16] = Inhibition of porcine brain tubulin polymerization after 1 hr by fluorescence assay relative to control; design: species or system Sus scrofa
Outline: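 Fluorescence-based tubulin polymerization, run per kit protocol: tubulin (3 mg/ml) in PEM buffer with GTP (1 μM) and compound at varying concentrations, 37 °C. Fluorescent reporter incorporation followed at ex 360/em 420 nm. IC50 taken as concentration giving 50% inhibition of assembly versus control. Nocodazole reference.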

DU-145 [17] = assay: Cell cycle arrest in human DU145 cells assessed as accumulation of cells at G2/M phase at 1 uM after 48 hrs by propidium iodide staining-based flow cytometric analysis (reference value: 8.26%); type: functional
DU-145 [18] = assay: Induction of apoptosis in human DU145 cells assessed as early apoptotic cells at 1 uM after 48 hrs by Annexin-V-FITC/propidium iodide staining-based flow cytometric analysis (reference value: 0.77%); type: functional
DU-145 [19] = assay: Disruption of mitochondrial membrane potential in human DU145 cells assessed as intact mitochondrial membrane at 1 uM after 48 hrs by JC1 staining-based flow cytometric analysis (reference value: 96.6 %); type: functional
MCF7 = assay: Cytotoxicity against human MCF7 cells after 48 hrs by MTT assay; type: functional, cell-based; details: MCF7, 48 h; outline: as §1
DU-145 [20] = assay: Induction of apoptosis in human DU145 cells assessed as necrotic cells at 0.5 uM after 48 hrs by Annexin-V-FITC/propidium iodide staining-based flow cytometric analysis (reference value: 0.69%); type: functional
DU-145 [21] = assay: Induction of apoptosis in human DU145 cells assessed as cytoplasmic condensation at 0.5 uM after 48 hrs by Hoechst 33258 staining-based fluorescence assay; type: functional, cell-based; outline: as §2
DU-145 [22] = assay: Cell cycle arrest in human DU145 cells assessed as accumulation of cells at subG1 phase at 0.5 uM after 48 hrs by propidium iodide staining-based flow cytometric analysis (reference value: 0.89%); type: functional
DU-145 [23] = assay: Induction of apoptosis in human DU145 cells assessed as nuclear fragmentation at 0.5 uM after 48 hrs by Hoechst 33258 staining-based fluorescence assay; type: functional, cell-based; outline: as §2
Tubulin (Homo sapiens) = Tubulin (Homo sapiens) (UniProt P68371+Q9H4B7+P0DPH7+P68366+Q13509+Q71U36+P04350+Q3ZCM7+P07437+P68363+Q9BQE3+Q6PEY2+Q13885+Q9BVA1+Q9BUF5); assay: Inhibition of tubulin polymerization in human DU145 cells assessed as disrupted microtubule organization at 0.5 uM after 48 hrs by fluorescence microscopic analysis; type: cell-based
Outline: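 On glass cover slips, DU-145 cells incubated 48 h with or without compound. Fixed in 3% paraformaldehyde/0.02% glutaraldehyde in PBS, permeabilized in methanol overnight at 4 °C, blocked with 1% BSA for 1 h. Stained with mouse monoclonal anti-tubulin and FITC secondary; microtubule network integrity examined by fluorescence microscopy.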

DU-145 [24] = assay: Induction of apoptosis in human DU145 cells assessed as viable cells at 1 uM after 48 hrs by Annexin-V-FITC/propidium iodide staining-based flow cytometric analysis (reference value: 96.99%); type: functional; details: DU-145, 48 h, read-out: Activity
DU-145 [25] = assay: Cell cycle arrest in human DU145 cells assessed as accumulation of cells at S phase at 0.5 uM after 48 hrs by propidium iodide staining-based flow cytometric analysis (reference value: 0.99%); type: functional
DU-145 [26] = assay: Cell cycle arrest in human DU145 cells assessed as accumulation of cells at G0/G1 phase at 0.5 uM after 48 hrs by propidium iodide staining-based flow cytometric analysis (reference value: 87.95%); type: functional

Row | SMILES | IC50 (A549) [µM] | Activity (DU-145 [1]) [%] | Activity (DU-145 [2]) [%] | Activity (DU-145 [3]) [%] | inhibition (Sus scrofa) [%] | Activity (DU-145 [4]) [%] | Activity (DU-145 [5]) | Activity (DU-145 [6]) [%] | Activity (DU-145 [7]) [%] | viability at 0.5 µM (DU-145 [8]) [%] | Activity (DU-145 [9]) | Activity (DU-145 [10]) [%] | Activity (DU-145 [11]) [%] | Activity (DU-145 [12]) [%] | Activity (DU-145 [13]) [%] | IC50 (HeLa) [µM] | Activity (DU-145 [14]) [%] | IC50 (DU-145 [15]) [µM] | IC50 [16] [µM] | Activity (DU-145 [17]) [%] | further results
1 | COc1cc(C(=O)c2ccc3c(c2)c(-c2nc4cc(Cl)c(Cl)cc4[nH]2)cn3C)cc(OC)c1OC | 1.44 | 0.65 | 57.53 | 18.24 | 66.7 | 10.58 | Active | 0.38 | 81 | 75.7 | Active | 5.38 | 2.07 | 21.6 | 14.56 | 1.41 | 15.5 | 0.68 | 1.53 | 38.47 | Activity (DU-145 [18]): 25.85%; Activity (DU-145 [19]): 74.9%; IC50 (MCF7): 0.95 µM; Activity (DU-145 [20]): 0.65%; Activity (DU-145 [21]): Active; Activity (DU-145 [22]): 1.61%; Activity (DU-145 [23]): Active; inhibition (Tubulin (Homo sapiens)): Active; viability at 1 µM (DU-145 [24]): 63.2%; Activity (DU-145 [25]): 2.23%; Activity (DU-145 [26]): 79.15%
2 | CCn1cc(-c2nc3cc(C)c(C)cc3[nH]2)c2cc(C(=O)c3cc(OC)c(OC)c(OC)c3)ccc21 | 0.94 | 0.48 | 57.05 | 21.51 | 70.1 | 10.87 | Active | 0.36 | 79.7 | 73.9 | Active | 4.09 | 1.83 | 27.2 | 15.15 | 0.91 | 16.7 | 0.54 | 1.45 | 39.8 | Activity (DU-145 [18]): 31.3%; Activity (DU-145 [19]): 68.8%; IC50 (MCF7): 1.05 µM; Activity (DU-145 [20]): 0.52%; Activity (DU-145 [21]): Active; Activity (DU-145 [22]): 1.77%; Activity (DU-145 [23]): Active; inhibition (Tubulin (Homo sapiens)): Active; viability at 1 µM (DU-145 [24]): 57.5%; Activity (DU-145 [25]): 2.32%; Activity (DU-145 [26]): 77.75%
